In the RNAGym collection of RNA variant scans (doi:10.1038/s41586-018-0170-7):

B1: tRNA (parent)
chain: GUUCCGUUGGCGUAAUGGUAACGCGUCUCCCUCCUAAGGAGAAGACUGCGGGUUCGAGUCCCGUACGGAACG

Variants of: B1
Experiment: yeast fitness, log relative to wild type (ln ratio); higher = fitter; tRNA-Arg(CCU), competitive growth, 37 C, 1 M NaCl
Outline: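 Genotype fitness is expressed as the natural log of its generations over those of the wild type. Each pool of the tRNA-Arg(CCU) variant library, carried on a HIS3 centromeric plasmid in BY4742 lacking the chromosomal gene, came from one of two independent transformations and grew 4 generations in SC-HIS at 30 °C before ~6.5 generations (~26.5 h) in SC-HIS 1M NaCl at 37 °C. Generation numbers used OD-scaled log2 output/input frequencies from 125 bp paired-end Illumina sequencing, combined across replicates by inverse-variance weighting.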

| Variant | yeast fitness (ln) |
| --- | --- |
| G1A G6U C66A C71U | 0.00231 |
| U2C G6A C27U A70U | -0.0574 |
| U2C G6A A43C C46U C66U A69G A70G C71U | -0.0188 |
| G1A G6A C27U A43C C46U A69G A70G C71U | -0.374 |
| G1A U2C A70U C71U | -0.0394 |
| G1A C46U C66U A69G A70G C71U | -0.158 |
| U2C G6U C66U A69G A70G C71U | -0.346 |
| U2G G6U C27U C46U C66U A70U | -0.106 |
| G1A U2C C27U A43C A69G A70U C71U | -0.345 |
| U2G C27U A43C C46U A69G | -0.0569 |
| U2G G6A A43C C46U C71U | -0.151 |
| G1A A43C C66A A70G | -0.19 |
| U2C A43C C66U A70U C71U | -0.424 |
| G6U C27U C46U C66U | -0.209 |
| G1A U2G C27U A69G | -0.145 |
| U2C G6A A43C C46U C66U C71U | -0.0554 |
| U2C C27U C66U C71U | -0.177 |
| U2G C27U A43C | -0.0611 |
| G1A A43C C46U A69G A70G C71U | -0.13 |
| G1A U2C G6U C27U A43C C46U C66A A70G C71U | -0.0221 |
| G1A U2C A43C C46U C66A A70U C71U | -0.134 |

| Variant | yeast fitness (ln) |
| --- | --- |
| G1A U2C C27U A43C C66U A70U | -0.179 |
| G1A U2G G6U C27U C46U C66A A69G A70U C71U | -0.513 |
| G1A G6A C27U C46U C66U | -0.421 |
| G1A G6A C27U A43C C46U | -0.233 |
| G1A G6A A43C C66U A69G A70U C71U | -0.402 |
| G1A U2G G6U C27U C66A A70G | -0.268 |
| G1A U2G C27U A43C A70U | -0.154 |
| U2G C46U A70G C71U | -0.284 |
| G1A C46U C66A A70G | -0.0981 |
| U2C G6A C27U A43C C46U C66U A69G A70U | -0.173 |
| G6A C27U C46U C66A A70U | -0.102 |
| C27U A43C C46U C66A A70G | -0.0609 |
| G1A G6U C27U A43C A69G A70G C71U | -0.34 |
| U2G A43C C46U C66A C71U | -0.148 |
| A43C C46U C66A A69G A70U C71U | -0.341 |
| U2G A43C C66U C71U | -0.343 |
| U2C G6A A43C C71U | -0.0318 |
| U2C C46U C66A A70U C71U | -0.0668 |
| G1A G6U C46U A69G A70U C71U | -0.321 |
| G1A G6U C27U C46U A70G | -0.191 |
| G1A C46U A69G A70G C71U | -0.0298 |

| Variant | yeast fitness (ln) |
| --- | --- |
| U2C G6A C66A A69G A70G C71U | -0.139 |
| G1A C27U A43C C46U C71U | -0.0315 |
| U2G G6U C66U | -0.0894 |
| U2C G6A C27U A43C C46U C66U A70G | -0.0221 |
| G1A U2G C27U C46U A70G C71U | -0.503 |
| G1A G6U A43C A70G C71U | -0.383 |
| U2C G6U A43C C66A A69G A70U C71U | -0.321 |
| G6U C27U A43C C46U C71U | -0.254 |
| G1A U2G G6U C27U C46U C66U A69G A70U C71U | -0.462 |
| G6A A43C C46U C66A | -0.0495 |
| U2G A43C C46U C66U A70G | -0.0585 |
| G1A C27U A43C C46U C66A A69G A70G C71U | -0.305 |
| G1A U2C G6A C27U A43C C46U C66U C71U | -0.128 |
| U2G C27U A70G | -0.136 |
| C66A A70U C71U | -0.0544 |
| G1A G6A C27U C46U A70U C71U | -0.258 |
| G1A A43C C46U C66U A69G A70U C71U | -0.469 |
| G1A G6U A69G A70U C71U | -0.407 |
| G6A C27U C66A C71U | -0.168 |
| G1A A43C A69G A70U | -0.257 |
| U2G C27U C66A A69G C71U | -0.197 |

| Variant | yeast fitness (ln) |
| --- | --- |
| G1A C27U C66U A69G A70G C71U | -0.361 |
| G1A G6U C27U A43C A70U C71U | -0.341 |
| A43C C46U C66A | -0.0152 |
| C66A A69G A70G | -0.0347 |
| G1A U2G C27U C46U C66A A69G A70U C71U | -0.476 |
| U2G G6U C66U A70G C71U | -0.151 |
| U2C A43C C66U A69G A70G C71U | -0.23 |
| U2C C27U A43C A69G A70U | -0.136 |
| U2G G6U C46U C66U A70U | -0.0168 |
| G1A C27U A43C C46U C66U C71U | -0.219 |
| U2C C27U A43C A69G A70G C71U | -0.0704 |
| G1A U2C G6A C27U A43C C46U A70G | 0.0488 |
| U2G G6U C27U A43C C46U A69G A70U | -0.147 |
| G1A C27U A43C A69G A70U | -0.389 |
| U2G C27U C66U A69G C71U | -0.282 |
| G1A U2G C27U C66A A69G A70G C71U | -0.265 |
| G1A G6U C27U A70G C71U | -0.352 |
| G1A G6A A43C C46U C66U A69G C71U | -0.252 |
| U2G C66A | -0.0285 |
| G1A U2C G6U C66A A70U | -0.234 |
| U2G G6A C66A A69G A70G C71U | -0.213 |
